Test results taken from ChEMBL document CHEMBL1147968, “Novel lbeta-methylcarbapenems having cyclic sulfonamide moieties: synthesis and evaluation of in vitro antibacterial activity” (2007).
≈ marks a conversion by molar mass, not a printed value.

Legend:
Pseudomonas aeruginosa [1] = experiment: Antibacterial activity against Pseudomonas aeruginosa 77/2 after 18 to 24 hrs by agar dilution method; assay type: functional
Summary of the method: (§1)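 MICs were determined by agar dilution on test agar. An overnight tryptosoy broth culture was diluted in the same broth to about 10⁶ cells/mL and spotted with an inoculating device onto agar containing serial twofold dilutions of compound. Plates were incubated at 37 °C for 18–20 h, and the MIC was the lowest concentration with no visible growth.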

Escherichia coli [2] = experiment: Antibacterial activity against Escherichia coli 086 after 18 to 24 hrs by agar dilution method; assay type: functional; summary of the method: as §1
Streptococcus agalactiae [3] = experiment: Antibacterial activity against Streptococcus agalactiae 32 after 18 to 24 hrs by agar dilution method; assay type: functional; summary of the method: as §1
Enterobacter cloacae [4] = experiment: Antibacterial activity against Enterobacter cloacae after 18 to 24 hrs by agar dilution method; assay type: functional; summary of the method: as §1
Providencia rettgeri [5] = experiment: Antibacterial activity against Proteus rettgeri 937 after 18 to 24 hrs by agar dilution method; assay type: functional; summary of the method: as §1
Salmonella paratyphi = experiment: Antibacterial activity against Salmonella paratyphi A after 18 to 24 hrs by agar dilution method; assay type: functional, Salmonella enterica subsp. enterica serovar Paratyphi A; settings: Salmonella enterica
Summary of the method: (§2)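 Agar dilution on test agar with serial twofold dilutions of compound. Overnight tryptosoy broth cultures diluted in the same broth to about 10⁶ cells/mL, then applied with an inoculating device. Plates incubated at 37 °C for 18–20 h.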

Pseudomonas aeruginosa [6] = experiment: Antibacterial activity against Pseudomonas aeruginosa 110/2 after 18 to 24 hrs by agar dilution method; assay type: functional; summary of the method: as §1
Serratia marcescens [7] = experiment: Antibacterial activity against Serratia marcescens 3349 after 18 to 24 hrs by agar dilution method; assay type: functional; summary of the method: as §1
Klebsiella pneumoniae [8] = experiment: Antibacterial activity against Klebsiella pneumoniae 523 after 18 to 24 hrs by agar dilution method; assay type: functional; summary of the method: as §1
Serratia marcescens [9] = experiment: Antibacterial activity against Serratia marcescens 6093 after 18 to 24 hrs by agar dilution method; assay type: functional; summary of the method: as §1
Staphylococcus aureus [10] = experiment: Antibacterial activity against Staphylococcus aureus 503 after 18 to 24 hrs by agar dilution method; assay type: functional; summary of the method: as §1
Pseudomonas aeruginosa [11] = experiment: Antibacterial activity against Pseudomonas aeruginosa 5455 after 18 to 24 hrs by agar dilution method; assay type: functional; summary of the method: as §1
Trueperella pyogenes = experiment: Antibacterial activity against Corynebacterium pyogenes after 18 to 24 hrs by agar dilution method; assay type: functional; summary of the method: as §1
Proteus mirabilis [12] = experiment: Antibacterial activity against Proteus mirabilis 174/3 after 18 to 24 hrs by agar dilution method; assay type: functional; summary of the method: as §1
Escherichia coli [13] = experiment: Antibacterial activity against Escherichia coli 1507 after 18 to 24 hrs by agar dilution method; assay type: functional; summary of the method: as §1
Proteus mirabilis [14] = experiment: Antibacterial activity against Proteus mirabilis 112/3 after 18 to 24 hrs by agar dilution method; assay type: functional; summary of the method: as §1
Acinetobacter baumannii = experiment: Antibacterial activity against Acinetobacter baumannii 2289 after 18 to 24 hrs by agar dilution method; assay type: functional; summary of the method: as §1
Bacillus subtilis = experiment: Antibacterial activity against Bacillus subtilis ATCC 6633 after 18 to 24 hrs by agar dilution method; assay type: functional; summary of the method: as §1
Burkholderia cepacia = experiment: Antibacterial activity against Pseudomonas cepacia after 18 to 24 hrs by agar dilution method; assay type: functional; summary of the method: as §1
Serratia marcescens [15] = experiment: Antibacterial activity against Serratia marcescens 14273 after 18 to 24 hrs by agar dilution method; assay type: functional; summary of the method: as §1
Priestia megaterium = experiment: Antibacterial activity against Bacillus megaterium after 18 to 24 hrs by agar dilution method; assay type: functional; summary of the method: as §1
Streptococcus pyogenes = experiment: Antibacterial activity against Streptococcus pyogenes 9889 after 18 to 24 hrs by agar dilution method; assay type: functional
Summary of the method: (§3)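 Agar dilution on test agar holding serial twofold dilutions of compound. Overnight tryptosoy broth cultures were diluted in the same broth to about 10⁶ cells/mL and spotted with an inoculating device. Plates were incubated at 37 °C for 18–20 h.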

Salmonella typhimurium = experiment: Antibacterial activity against Salmonella Typhimurium after 18 to 24 hrs by agar dilution method; assay type: functional, Salmonella enterica subsp. enterica serovar Typhimurium; settings: Salmonella enterica; summary of the method: as §1
Escherichia coli [16] = experiment: Antibacterial activity against Escherichia coli 0114 after 18 to 24 hrs by agar dilution method; assay type: functional; summary of the method: as §1
Salmonella typhi = experiment: Antibacterial activity against Salmonella typhi after 18 to 24 hrs by agar dilution method; assay type: functional, Salmonella enterica subsp. enterica serovar Typhi; settings: Salmonella enterica; summary of the method: as §2
Enterococcus faecalis = experiment: Antibacterial activity against Enterococcus faecalis 2347 after 18 to 24 hrs by agar dilution method; assay type: functional; summary of the method: as §1
Enterococcus durans = experiment: Antibacterial activity against Streptococcus durans D after 18 to 24 hrs by agar dilution method; assay type: functional; summary of the method: as §1
Providencia rettgeri [17] = experiment: Antibacterial activity against Proteus rettgeri 936 after 18 to 24 hrs by agar dilution method; assay type: functional; summary of the method: as §1
Serratia marcescens [18] = experiment: Antibacterial activity against Serratia marcescens 370 after 18 to 24 hrs by agar dilution method; assay type: functional; summary of the method: as §1
Staphylococcus aureus [19] = experiment: Antibacterial activity against Staphylococcus aureus giorgio after 18 to 24 hrs by agar dilution method; assay type: functional; summary of the method: as §1
Streptococcus pneumoniae = experiment: Antibacterial activity against Streptococcus pneumoniae 0025 after 18 to 24 hrs by agar dilution method; assay type: functional; summary of the method: as §1
Enterococcus faecium = experiment: Antibacterial activity against Streptococcus faecium 77A after 18 to 24 hrs by agar dilution method; assay type: functional; summary of the method: as §1
Streptococcus agalactiae [20] = experiment: Antibacterial activity against Streptococcus agalactiae B after 18 to 24 hrs by agar dilution method; assay type: functional; summary of the method: as §1
Staphylococcus aureus [21] = experiment: Antibacterial activity against Staphylococcus aureus 1218 after 18 to 24 hrs by agar dilution method; assay type: functional; summary of the method: as §1
Klebsiella pneumoniae [22] = experiment: Antibacterial activity against Klebsiella pneumoniae 477 after 18 to 24 hrs by agar dilution method; assay type: functional; summary of the method: as §1
Enterobacter cloacae [23] = experiment: Antibacterial activity against Enterobacter cloacae 417 after 18 to 24 hrs by agar dilution method; assay type: functional; summary of the method: as §1
Enterobacter cloacae [24] = experiment: Antibacterial activity against Enterobacter cloacae 34 after 18 to 24 hrs by agar dilution method; assay type: functional; summary of the method: as §1
Citrobacter freundii = experiment: Antibacterial activity against Citrobacter freundii 323 after 18 to 24 hrs by agar dilution method; assay type: functional; summary of the method: as §1
[25] = Antibacterial activity against Salmonella oranienburg after 18 to 24 hrs by agar dilution method; assay type: functional, Salmonella enterica subsp. enterica serovar Oranienburg; settings: Salmonella enterica; summary of the method: as §1
Pseudomonas aeruginosa [26] = experiment: Antibacterial activity against Pseudomonas aeruginosa 880/2 after 18 to 24 hrs by agar dilution method; assay type: functional; summary of the method: as §1
Escherichia coli [27] = experiment: Antibacterial activity against Escherichia coli V6311/65 after 18 to 24 hrs by agar dilution method; assay type: functional; summary of the method: as §1
[28] = Antibacterial activity against Salmonella give after 18 to 24 hrs by agar dilution method; assay type: functional, Salmonella enterica subsp. enterica serovar Give; settings: Salmonella enterica; summary of the method: as §1
Escherichia coli [29] = experiment: Antibacterial activity against Escherichia coli TEM after 18 to 24 hrs by agar dilution method; assay type: functional; summary of the method: as §1
Staphylococcus = experiment: Antibacterial activity against coagulase negative Staphylococcus after 18 to 24 hrs by agar dilution method; assay type: functional; summary of the method: as §3
Micrococcus luteus = experiment: Antibacterial activity against Micrococcus luteus ATCC 9341 after 18 to 24 hrs by agar dilution method; assay type: functional; summary of the method: as §1
Staphylococcus aureus [30] = experiment: Antibacterial activity against Staphylococcus aureus 209P after 18 to 24 hrs by agar dilution method; assay type: functional; summary of the method: as §1
Pseudomonas aeruginosa [31] = experiment: Antibacterial activity against Pseudomonas aeruginosa 9027 after 18 to 24 hrs by agar dilution method; assay type: functional; summary of the method: as §1
[32] = system: Corynebacterium diphtheriae; experiment: Antibacterial activity against Corynebacterium diphtheriae after 18 to 24 hrs by agar dilution method; assay type: functional; summary of the method: as §1
Pasteurella multocida = experiment: Antibacterial activity against Pasteurella multocida after 18 to 24 hrs by agar dilution method; assay type: functional; summary of the method: as §1
Salmonella = experiment: Antibacterial activity against Salmonella orion after 18 to 24 hrs by agar dilution method; assay type: functional; summary of the method: as §1
Proteus vulgaris = experiment: Antibacterial activity against Proteus vulgaris 868 after 18 to 24 hrs by agar dilution method; assay type: functional; summary of the method: as §1
Haemophilus influenzae = experiment: Antibacterial activity against Haemophilus influenzae 1210 after 18 to 24 hrs by agar dilution method; assay type: functional; summary of the method: as §1
Escherichia coli [33] = experiment: Antibacterial activity against Escherichia coli 04 after 18 to 24 hrs by agar dilution method; assay type: functional; summary of the method: as §1
Escherichia coli [34] = experiment: Antibacterial activity against Escherichia coli 0126 after 18 to 24 hrs by agar dilution method; assay type: functional; summary of the method: as §1

Compound: C[C@@H](O)[C@H]1C(=O)N2C(C(=O)O)=C(SCCNC=N)C[C@H]12 [IMIPENEM ANHYDROUS]
- MIC (Pseudomonas aeruginosa [1]): 0.8 µg/mL (≈ 2.67 µM)
- MIC (Escherichia coli [2]): 0.1 µg/mL (≈ 0.334 µM)
- MIC (Streptococcus agalactiae [3]): 0.01 µg/mL (≈ 0.0334 µM)
- MIC (Enterobacter cloacae [4]): 0.1 µg/mL (≈ 0.334 µM)
- MIC (Providencia rettgeri [5]): 0.2 µg/mL (≈ 0.668 µM)
- MIC (Salmonella paratyphi): 0.1 µg/mL (≈ 0.334 µM)
- MIC (Pseudomonas aeruginosa [6]): 0.8 µg/mL (≈ 2.67 µM)
- MIC (Serratia marcescens [7]): 0.781 µg/mL (≈ 2.61 µM)
- MIC (Klebsiella pneumoniae [8]): 0.781 µg/mL (≈ 2.61 µM)
- MIC (Serratia marcescens [9]): 0.4 µg/mL (≈ 1.34 µM)
- MIC (Staphylococcus aureus [10]): < 0.01 µg/mL
- MIC (Pseudomonas aeruginosa [11]): 3.12 µg/mL (≈ 10.4 µM)
- MIC (Trueperella pyogenes): 0.01 µg/mL (≈ 0.0334 µM)
- MIC (Proteus mirabilis [12]): 0.1 µg/mL (≈ 0.334 µM)
- MIC (Escherichia coli [13]): 0.1 µg/mL (≈ 0.334 µM)
- MIC (Proteus mirabilis [14]): 0.2 µg/mL (≈ 0.668 µM)
- MIC (Acinetobacter baumannii): 12.5 µg/mL (≈ 41.8 µM)
- MIC (Bacillus subtilis): 0.03 µg/mL (≈ 0.1 µM)
- MIC (Burkholderia cepacia): 0.8 µg/mL (≈ 2.67 µM)
- MIC (Serratia marcescens [15]): 0.8 µg/mL (≈ 2.67 µM)
- MIC (Priestia megaterium): 0.03 µg/mL (≈ 0.1 µM)
- MIC (Streptococcus pyogenes): < 0.01 µg/mL
- MIC (Salmonella typhimurium): 0.4 µg/mL (≈ 1.34 µM)
- MIC (Escherichia coli [16]): 0.1 µg/mL (≈ 0.334 µM)
- MIC (Salmonella typhi): 0.05 µg/mL (≈ 0.167 µM)
- MIC (Enterococcus faecalis): 1.56 µg/mL (≈ 5.22 µM)
- MIC (Enterococcus durans): 0.1 µg/mL (≈ 0.334 µM)
- MIC (Providencia rettgeri [17]): 0.2 µg/mL (≈ 0.668 µM)
- MIC (Serratia marcescens [18]): 0.2 µg/mL (≈ 0.668 µM)
- MIC (Staphylococcus aureus [19]): 0.02 µg/mL (≈ 0.0668 µM)
- MIC (Streptococcus pneumoniae): < 0.01 µg/mL
- MIC (Enterococcus faecium): < 0.01 µg/mL
- MIC (Streptococcus agalactiae [20]): 0.01 µg/mL (≈ 0.0334 µM)
- MIC (Staphylococcus aureus [21]): 1.56 µg/mL (≈ 5.21 µM)
- MIC (Klebsiella pneumoniae [22]): 0.2 µg/mL (≈ 0.668 µM)
- MIC (Enterobacter cloacae [23]): 0.1 µg/mL (≈ 0.334 µM)
- MIC (Enterobacter cloacae [24]): 0.781 µg/mL (≈ 2.61 µM)
- MIC (Citrobacter freundii): 0.391 µg/mL (≈ 1.31 µM)
- MIC [25]: 0.4 µg/mL (≈ 1.34 µM)
- MIC (Pseudomonas aeruginosa [26]): 0.8 µg/mL (≈ 2.67 µM)
- MIC (Escherichia coli [27]): 0.05 µg/mL (≈ 0.167 µM)
- MIC [28]: 0.2 µg/mL (≈ 0.668 µM)
- MIC (Escherichia coli [29]): 0.2 µg/mL (≈ 0.668 µM)
- MIC (Staphylococcus): 0.025 µg/mL (≈ 0.0835 µM)
- MIC (Micrococcus luteus): 0.01 µg/mL (≈ 0.0334 µM)
- MIC (Staphylococcus aureus [30]): 0.01 µg/mL (≈ 0.0334 µM)
- MIC (Pseudomonas aeruginosa [31]): 0.8 µg/mL (≈ 2.67 µM)
- MIC [32]: < 0.01 µg/mL
- MIC (Pasteurella multocida): < 0.01 µg/mL
- MIC (Salmonella): 0.2 µg/mL (≈ 0.668 µM)
- MIC (Proteus vulgaris): 0.1 µg/mL (≈ 0.334 µM)
- MIC (Haemophilus influenzae): 6.25 µg/mL (≈ 20.9 µM)
- MIC (Escherichia coli [33]): 0.195 µg/mL (≈ 0.651 µM)
- MIC (Escherichia coli [34]): 0.1 µg/mL (≈ 0.334 µM)
